According to ChEMBL document CHEMBL5257039, “Modulation of AMPA Receptor Gating by the Anticonvulsant Drug, Perampanel” (ACS Med Chem Lett, 2019):
Activity calls are given as the source filed them. No cut-off for these calls is given here.

What was measured:
Format in all cases: cell-based
Glutamate receptor 3 [1] = biological target: T1, Glutamate receptor 3 (Homo sapiens, UniProt P42263); assay: Blockade of whole cell current in GluA3i-G (unknown origin) transfected in HEK293 cells assessed as opening of conductance level O1 measured at -60 mV in presence of glutamate at 1 uM by whole cell patch clamp assay; conditions: filed as negative allosteric modulator
T1 sequence (P42263 whole entry): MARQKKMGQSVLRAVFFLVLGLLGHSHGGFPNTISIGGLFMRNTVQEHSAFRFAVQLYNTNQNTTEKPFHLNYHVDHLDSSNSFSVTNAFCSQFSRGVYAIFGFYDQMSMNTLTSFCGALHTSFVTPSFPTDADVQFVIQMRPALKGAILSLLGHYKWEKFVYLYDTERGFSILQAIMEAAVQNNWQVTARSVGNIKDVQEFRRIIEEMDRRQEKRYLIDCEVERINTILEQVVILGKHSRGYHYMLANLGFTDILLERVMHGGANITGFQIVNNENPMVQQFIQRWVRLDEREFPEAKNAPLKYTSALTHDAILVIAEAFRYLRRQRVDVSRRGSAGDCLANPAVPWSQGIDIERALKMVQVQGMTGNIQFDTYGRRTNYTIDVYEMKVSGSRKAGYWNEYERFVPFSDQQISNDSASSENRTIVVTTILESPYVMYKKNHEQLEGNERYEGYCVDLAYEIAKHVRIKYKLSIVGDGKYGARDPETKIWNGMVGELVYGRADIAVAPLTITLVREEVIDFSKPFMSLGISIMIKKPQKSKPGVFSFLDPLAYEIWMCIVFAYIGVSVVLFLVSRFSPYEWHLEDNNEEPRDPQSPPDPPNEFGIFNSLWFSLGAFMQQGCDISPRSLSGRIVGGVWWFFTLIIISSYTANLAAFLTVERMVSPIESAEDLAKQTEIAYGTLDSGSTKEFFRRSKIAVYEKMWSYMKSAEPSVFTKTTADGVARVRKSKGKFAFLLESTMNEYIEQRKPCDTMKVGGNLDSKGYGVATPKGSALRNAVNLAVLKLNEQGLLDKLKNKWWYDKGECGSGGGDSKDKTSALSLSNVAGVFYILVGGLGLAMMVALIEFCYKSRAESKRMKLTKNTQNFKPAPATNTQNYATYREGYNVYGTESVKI
Method in brief: (§1)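 Single homomeric GluA3i-G channels (flip, G at R/G editing site) were recorded cell-attached for 10–45 min in 5 mM L-glutamate plus 150–200 μM cyclothiazide to block desensitization. Inhibitor at 1 or 2 μM was coapplied with glutamate, and analysis used the steady-state segment. Amplitudes were fitted to closed and O1–O4 conductance levels. Fractional occupancy per level is reported as mean ± SD over 2–3 patches.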

Glutamate receptor 3 [2] = biological target: T1, Glutamate receptor 3; assay: Blockade of whole cell current in GluA3i-G (unknown origin) transfected in HEK293 cells assessed as fractional occupancy at level C by measuring ratio at -60 mV in presence of glutamate at 1 uM by whole cell patch clamp assay (RVB = 0.037 +/- 0.010); conditions: filed as negative allosteric modulator; method in brief: as §1
Glutamate receptor 3 [3] = biological target: T1, Glutamate receptor 3; assay: Blockade of whole cell current in GluA3i-G (unknown origin) transfected in HEK293 cells assessed as opening of conductance level O2 measured at -60 mV in presence of glutamate at 2 uM by whole cell patch clamp assay; conditions: filed as negative allosteric modulator; method in brief: as §1
Glutamate receptor 3 [4] = biological target: T1, Glutamate receptor 3; assay: Blockade of whole cell current in GluA3i-G (unknown origin) transfected in HEK293 cells assessed as fractional occupancy at level O3 by measuring ratio at -60 mV in presence of glutamate at 1 uM by whole cell patch clamp assay (RVB = 0.44 +/- 0.14); conditions: filed as negative allosteric modulator; method in brief: as §1
Glutamate receptor 3 [5] = biological target: T1, Glutamate receptor 3; assay: Blockade of whole cell current in GluA3i-G (unknown origin) transfected in HEK293 cells assessed as fractional occupancy at level O4 by measuring ratio at -60 mV in presence of glutamate at 1 uM by whole cell patch clamp assay (RVB = 0.14 +/- 0.050); conditions: filed as negative allosteric modulator; method in brief: as §1
Glutamate receptor 3 [6] = biological target: T1, Glutamate receptor 3; assay: Blockade of whole cell current in GluA3i-G (unknown origin) transfected in HEK293 cells assessed as opening of conductance level O2 measured at -60 mV in presence of glutamate at 1 uM by whole cell patch clamp assay; conditions: filed as negative allosteric modulator; method in brief: as §1
Glutamate receptor 3 [7] = biological target: T1, Glutamate receptor 3; assay: Blockade of whole cell current in GluA3i-G (unknown origin) transfected in HEK293 cells assessed as fractional occupancy at level O3 by measuring ratio at -60 mV in presence of glutamate at 2 uM by whole cell patch clamp assay (RVB = 0.44 +/- 0.14); conditions: filed as negative allosteric modulator; method in brief: as §1
Glutamate receptor 3 [8] = biological target: T1, Glutamate receptor 3; assay: Blockade of whole cell current in GluA3i-G (unknown origin) transfected in HEK293 cells assessed as opening of conductance level O1 measured at -60 mV in presence of glutamate at 2 uM by whole cell patch clamp assay; conditions: filed as negative allosteric modulator; method in brief: as §1
Glutamate receptor 3 [9] = biological target: T1, Glutamate receptor 3; assay: Blockade of whole cell current in GluA3i-G (unknown origin) transfected in HEK293 cells assessed as fractional occupancy at level C by measuring ratio at -60 mV in presence of glutamate at 2 uM by whole cell patch clamp assay (RVB = 0.037 +/- 0.010); conditions: filed as negative allosteric modulator; method in brief: as §1
Glutamate receptor 3 [10] = biological target: T1, Glutamate receptor 3; assay: Blockade of whole cell current in GluA3i-G (unknown origin) transfected in HEK293 cells assessed as fractional occupancy at level O1 by measuring ratio at -60 mV in presence of glutamate at 2 uM by whole cell patch clamp assay (RVB = 0.16 +/- 0.059); conditions: filed as negative allosteric modulator; method in brief: as §1
Glutamate receptor 3 [11] = biological target: T1, Glutamate receptor 3; assay: Blockade of whole cell current in GluA3i-G (unknown origin) transfected in HEK293 cells assessed as opening of conductance level O3 measured at -60 mV in presence of glutamate at 2 uM by whole cell patch clamp assay; method in brief: as §1
Glutamate receptor 3 [12] = biological target: T1, Glutamate receptor 3; assay: Blockade of whole cell current in GluA3i-G (unknown origin) transfected in HEK293 cells assessed as fractional occupancy at level O2 by measuring ratio at -60 mV in presence of glutamate at 1 uM by whole cell patch clamp assay (RVB = 0.23 +/- 0.051); conditions: filed as negative allosteric modulator; method in brief: as §1
Glutamate receptor 3 [13] = biological target: T1, Glutamate receptor 3; assay: Blockade of whole cell current in GluA3i-G (unknown origin) transfected in HEK293 cells assessed as fractional occupancy at level O2 by measuring ratio at -60 mV in presence of glutamate at 2 uM by whole cell patch clamp assay (RVB = 0.23 +/- 0.051); conditions: filed as negative allosteric modulator; method in brief: as §1
Glutamate receptor 3 [14] = biological target: T1, Glutamate receptor 3; assay: Blockade of whole cell current in GluA3i-G (unknown origin) transfected in HEK293 cells assessed as opening of conductance level O3 measured at -60 mV in presence of glutamate at 1 uM by whole cell patch clamp assay; method in brief: as §1
Glutamate receptor 3 [15] = biological target: T1, Glutamate receptor 3; assay: Blockade of whole cell current in GluA3i-G (unknown origin) transfected in HEK293 cells assessed as opening of conductance level O4 measured at -60 mV in presence of glutamate at 2 uM by whole cell patch clamp assay; method in brief: as §1
Glutamate receptor 3 [16] = biological target: T1, Glutamate receptor 3; assay: Blockade of whole cell current in GluA3i-G (unknown origin) transfected in HEK293 cells assessed as opening of conductance level O4 measured at -60 mV in presence of glutamate at 1 uM by whole cell patch clamp assay; method in brief: as §1
Glutamate receptor 3 [17] = biological target: T1, Glutamate receptor 3; assay: Blockade of whole cell current in GluA3i-G (unknown origin) transfected in HEK293 cells assessed as fractional occupancy at level O1 by measuring ratio at -60 mV in presence of glutamate at 1 uM by whole cell patch clamp assay (RVB = 0.16 +/- 0.059); conditions: filed as negative allosteric modulator; method in brief: as §1
Glutamate receptor 3 [18] = biological target: T1, Glutamate receptor 3; assay: Blockade of whole cell current in GluA3i-G (unknown origin) transfected in HEK293 cells measured at -60 mV in presence of glutamate by whole cell patch clamp assay
Method in brief: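 Whole-cell GluA3 currents were recorded at Vh −60 mV. Glutamate was applied first, then coapplied with inhibitor. Steady-state responses were normalized to currents in 5 mM glutamate in each of 19 cells, with 3–10 cells per concentration. The concentration–effect curve was fitted assuming simple inhibition.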

SMILES: N#Cc1ccccc1-c1cc(-c2ccccn2)cn(-c2ccccc2)c1=O [PERAMPANEL]
- Activity (Glutamate receptor 3 [1]): Active
- Ratio (Glutamate receptor 3 [2]): 0.078
- Activity (Glutamate receptor 3 [3]): Active
- Ratio (Glutamate receptor 3 [4]): 0.13
- Ratio (Glutamate receptor 3 [5]): 0.001
- Activity (Glutamate receptor 3 [6]): Active
- Ratio (Glutamate receptor 3 [7]): 0.015
- Activity (Glutamate receptor 3 [8]): Active
- Ratio (Glutamate receptor 3 [9]): 0.23
- Ratio (Glutamate receptor 3 [10]): 0.49
- Activity (Glutamate receptor 3 [11]): inactive
- Ratio (Glutamate receptor 3 [12]): 0.53
- Ratio (Glutamate receptor 3 [13]): 0.25
- Activity (Glutamate receptor 3 [14]): inactive
- Activity (Glutamate receptor 3 [15]): inactive
- Activity (Glutamate receptor 3 [16]): inactive
- Ratio (Glutamate receptor 3 [17]): 0.3
- IC50 (Glutamate receptor 3 [18]): 2100 nM
